A short description of assay [1]: reduced viability of SK-BR-3 breast cancer cells – cell-based, 24 h, human, pilot screen (AID 572;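 active means viability at or below 10% of carrier control in both of two separate runs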;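 further: compound exposure lasted between 18 and 24 h rather than exactly 24 h; 100% = carrier-treated control wells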). The settings on record: SK-BR-3 viability, CellTiter-Glo luminescence, at 10 µM, stronger effect = lower value. For orientation: In ATP-based viability assays light output follows the ATP content of the culture.
A short description of assay [2]: HUVEC growth inhibition – cell-based, human, primary screen (AID 575;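 active means viability at or below 30% in both replicate assays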;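 further: 100% = median of untreated cell wells with 0.1% DMSO on each plate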). The settings on record: HUVEC proliferation, CellTiter-Glo luminescence, 72 h; at 10 µM; stronger effect = lower value. Summed up:
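Test system: HUVEC primary cells. Quantity: 1250 endothelial cells in each well. Dosing: single-point 10 µM, DMSO 0.1% final. Incubation: 72 h treatment at 37 °C. Measured by: CTG luminescence. Control set: DMSO cell controls and MePR drug controls. Plate: collagen-coated 384-well format.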

The nature of assay [3]: H69AR cell proliferation blockers – human, duplicate replicates, primary screen (AID 580).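 Further: 100% = mean luminescence of untreated wells and 0% = no signal.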 Particulars: H69AR lung tumor cells viability, ATP luminescence, 72 h; at 10 µM; stronger effect = lower value.
Assay [4] can be described thus: MRP1 drug-resistance reversers in H69AR cells – cell-based, doxorubicin co-treatment, pilot screen (AID 601;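 active means viability loss from added drug above about 55%, and viability with drug at most 40%, in both replicates, limit read from the data, passing the limit was not always enough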). Particulars: CellTiter-Glo, 72 h, at 10 µM; for differential viability (reversal): stronger effect = higher value.
Assay [5] can be described thus: yeast transport mutant growth inhibition pilot in 384-well plates, post-Golgi transport modulator project (AID 636; in the data active means inhibition above about 31%). The settings on record: absorbance 615 nm, about 18 h, stronger effect = higher value.
Assay [6] in a line: growth suppression of yeast trafficking mutant, preliminary HTS, modulators of trafficking downstream of Golgi apparatus project, 1536-format plate, OD 615 nm (AID 637; in the data active means inhibition above about 30%). The settings on record: yeast transport mutant growth, absorbance 615 nm, 18 h; stronger effect = higher value.
Where [7] appears, read: H69AR cells + 2 uM doxorubicin, measured here: viability with 2 uM doxorubicin, stronger effect = lower value.
The mark [8] stands for this setting: H69AR cells, compound alone cytotoxicity.

Active and inactive are the calls of the source.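 How the source made its calls, unless noted: active means viability at or under a set limit in both replicates, limit being median viability minus 3 SD (cut at about 48% in these data, passing the limit was not always enough); inconclusive means at or under the limit in just one replicate; inactive means at or above the limit in both replicates.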

For 18 compounds, viability, differential viability (reversal) and inhibition results are on record in PubChem BioAssay.

By viability is commonly meant a read-out of living cells in per cent, often relative to untreated cells. As a reminder, the inhibition is the change of the read-out against control, counted positive when it falls.

Take `COc1ccc(-n2c(SCC(=O)N3CCCCC3C)nnc2-c2cccnc2)cc1` (centres undefined): the viability in assay [1] is 87% (inactive); in assay [2], 98.7% (inactive); in assay [3], 102% (inactive); in assay [4] (setting [7]), 91.1%; in assay [4] (setting [8]), 102%. The differential viability (reversal) in assay [4] (H69AR cells + 2 uM doxorubicin) was 10.5% (inactive). Further, the inhibition is -5.54% (inactive) in assay [5] and 2% (inactive) in assay [6].
For the compound `CC(=O)NCCC(=O)Nc1ccc(C)c(F)c1`, the viability was 110% (inactive) in assay [1]; 110% (inactive) in assay [2]; 91.4% (inactive) in assay [3]; 108% in assay [4] (setting [7]); 91.4% in assay [4] (setting [8]). Besides, the differential viability (reversal) in assay [4] (H69AR cells + 2 uM doxorubicin) was -17% (inactive). Moreover, the inhibition in assay [5] is -2.05% (inactive); in assay [6], 3.09% (inactive).
For the compound `CC(C)OC(=O)CSc1nnc(-c2cccnc2)n1Cc1ccccc1`, the viability in assay [1] was 86% (inactive); in assay [2], 105% (inactive); in assay [3], 89.9% (inactive); in assay [4] (setting [7]), 80.2%; in assay [4] (setting [8]) it was 89.9%. The differential viability (reversal) in assay [4] (H69AR cells + 2 uM doxorubicin) is 9.68% (inactive). Moreover, the inhibition was -5.81% (inactive) in assay [5] and 0.18% (inactive) in assay [6].
As for `CCOc1cc(C(=O)Nc2c3c(nn2C(C)(C)C)CS(=O)C3)cc(OCC)c1OCC` (centres undefined), the viability in assay [1] was 103% (inactive); in assay [2], 96.7% (inactive); in assay [3] it was 101% (inactive); in assay [4] (setting [7]) it was 93.7%; in assay [4] (setting [8]), 101%. Besides, the differential viability (reversal) in assay [4] (H69AR cells + 2 uM doxorubicin) is 7.14% (inactive). Also, the figures for the inhibition in assay [5] and in assay [6] were -1.04% (inactive) and -7.54% (inactive), respectively.
As for `COc1cc(C(=O)Nc2cc(-c3ccccc3)[nH]n2)cc(OC)c1OC`, the viability in assay [1] is 107% (inactive); in assay [2], 68.3% (inactive); in assay [3], 26% (active); in assay [4] (setting [7]), 71.7%; in assay [4] (setting [8]) it was 26%. Further, in assay [4] (H69AR cells + 2 uM doxorubicin), the differential viability (reversal) is -45.8% (inactive). Further, the inhibition in assay [5] was -4.27% (inactive); in assay [6], -1.27% (inactive).
For `CC(C)N(Cc1nc(-c2ccccc2)no1)C(=O)CCCN1C(=O)c2ccccc2C1=O`, the viability is 104% (inactive) in assay [1]; 112% (inactive) in assay [2]; 97.9% (inactive) in assay [3]; 82.2% in assay [4] (setting [7]); 97.9% in assay [4] (setting [8]). Further, the differential viability (reversal) in assay [4] (H69AR cells + 2 uM doxorubicin) was 15.7% (inactive). Besides, the results for the inhibition in assay [5] and in assay [6] were -3.12% (inactive) and 0.98% (inactive), respectively.
For the compound `CCCC1Cc2c(sc3ncnc(N)c23)CO1` (centres undefined), the viability in assay [1] was 111% (inactive); in assay [2], 94.5% (inactive); in assay [3], 90.9% (inactive); in assay [4] (setting [7]) it was 101%; in assay [4] (setting [8]) it was 90.9%. In addition, the differential viability (reversal) in assay [4] (H69AR cells + 2 uM doxorubicin) was -10.3% (inactive). For the same compound, the inhibition in assay [5] is -0.14% (inactive); in assay [6], -0.73% (inactive).
Regarding `c1coc(CN(Cc2cccs2)Cc2nnnn2C2CCCCC2)c1`, the viability in assay [1] is 74% (inactive); in assay [2], 83.2% (inactive); in assay [3] it was 75.7% (inactive); in assay [4] (setting [7]), 80.4%; in assay [4] (setting [8]), 75.7%. Besides, the differential viability (reversal) in assay [4] (H69AR cells + 2 uM doxorubicin) was -4.73% (inactive). Besides, the inhibition was -3.84% (inactive) in assay [5] and 0% (inactive) in assay [6].
Take `CC(CCc1ccccc1)NC(=O)C1CCN(S(=O)(=O)c2cnc[nH]2)CC1` (centres undefined): the viability was 110% (inactive) in assay [1]; 96.4% (inactive) in assay [2]; 91.3% (inactive) in assay [3]; 81.1% in assay [4] (setting [7]); 91.3% in assay [4] (setting [8]). For the same compound, the differential viability (reversal) in assay [4] (H69AR cells + 2 uM doxorubicin) is 10.2% (inactive). Besides, the inhibition in assay [5] is -9.73% (inactive); in assay [6], -3.45% (inactive).
With `O=C(NCCCN1CCOCC1)c1cc(-c2ccc(Cl)cc2)on1`, the viability is 88% (inactive) in assay [1]; 103% (inactive) in assay [2]; 94.1% (inactive) in assay [3]; 78.2% in assay [4] (setting [7]); 94.1% in assay [4] (setting [8]). Moreover, in assay [4] (H69AR cells + 2 uM doxorubicin), the differential viability (reversal) is 15.9% (inactive). For the same compound, the inhibition in assay [5] is -6.8% (inactive); in assay [6], 0.55% (inactive).
For the compound `COC(=O)c1ccc(COC(=O)c2c(C)nn(Cc3ccccc3Cl)c2Cl)o1`, the viability in assay [1] is 69% (inactive); in assay [2] it was 94.6% (inactive); in assay [3], 86.2% (inactive); in assay [4] (setting [7]), 82.1%; in assay [4] (setting [8]), 86.2%. Also, the differential viability (reversal) in assay [4] (H69AR cells + 2 uM doxorubicin) is 4.08% (inactive). Besides, the inhibition in assay [5] is -4.38% (inactive); in assay [6], 3.82% (inactive).
As to `CCc1nnc(NC(=O)C2Cc3ccccc3CN2S(=O)(=O)c2cccs2)s1` (centres undefined), the viability is 109% (inactive) in assay [1]; 89% (inactive) in assay [2]; 68.1% (inactive) in assay [3]; 84.5% in assay [4] (setting [7]); 68.1% in assay [4] (setting [8]). In addition, the differential viability (reversal) in assay [4] (H69AR cells + 2 uM doxorubicin) is -16.4% (inactive). Further, the inhibition in assay [5] is -2.34% (inactive); in assay [6] it was -3.28% (inactive).
Regarding `CCOC(=O)c1sc(NC(=O)CSc2nnc(-c3ccc(OC)cc3)n2CCOC)nc1C`, the viability in assay [1] was 99% (inactive); in assay [2], 97.2% (inactive); in assay [3], 101% (inactive); in assay [4] (setting [7]), 79.6%; in assay [4] (setting [8]) it was 101%. Besides, the differential viability (reversal) in assay [4] (H69AR cells + 2 uM doxorubicin) was 21.8% (inactive). In addition, the inhibition was -4.94% (inactive) in assay [5] and 1.31% (inactive) in assay [6].
Take `Cc1nc(C)n(C(C)CC(=O)O)n1` (centres undefined): the viability in assay [1] is 103% (inactive); in assay [2], 127% (inactive); in assay [3], 103% (inactive); in assay [4] (setting [7]) it was 97.2%; in assay [4] (setting [8]), 103%. Moreover, the differential viability (reversal) in assay [4] (H69AR cells + 2 uM doxorubicin) was 5.71% (inactive). Also, the inhibition in assay [5] was -4% (inactive); in assay [6], 1.27% (inactive).
Consider `COc1ccc(Cl)cc1NC(=O)CCN1CCN(c2ccccc2C)CC1`, for which the viability in assay [1] was 70% (inactive); in assay [2] it was 110% (inactive); in assay [3], 97.1% (inactive); in assay [4] (setting [7]) it was 91.6%; in assay [4] (setting [8]) it was 97.1%. In addition, the differential viability (reversal) in assay [4] (H69AR cells + 2 uM doxorubicin) was 5.5% (inactive). The figures for the inhibition in assay [5] and in assay [6] were -8.11% (inactive) and -0.36% (inactive), respectively.
In the case of `Cc1nc2ncnn2c(C)c1CCC(=O)NCCCN1CCN(c2cccc(Cl)c2)CC1`, the viability in assay [1] is 78% (inactive); in assay [2] it was 76.4% (inactive); in assay [3], 96.5% (inactive); in assay [4] (setting [7]), 90.1%; in assay [4] (setting [8]), 96.5%. Further, the differential viability (reversal) in assay [4] (H69AR cells + 2 uM doxorubicin) was 6.44% (inactive). Besides, the figures for the inhibition in assay [5] and in assay [6] were -2.21% (inactive) and -3.77% (inactive), respectively.
For the compound `COC(=O)CSc1nnc(CSc2nc(C)cc(C)n2)n1Cc1ccco1`, the viability in assay [1] is 81% (inactive); in assay [2] it was 104% (inactive); in assay [3], 99.8% (inactive); in assay [4] (setting [7]), 75.5%; in assay [4] (setting [8]), 99.8%. Moreover, the differential viability (reversal) in assay [4] (H69AR cells + 2 uM doxorubicin) is 24.3% (inactive). Moreover, the inhibition was -4.53% (inactive) in assay [5] and -7.27% (inactive) in assay [6].
Regarding `CN1C(=O)c2c(sc3c2CCCC3)NC1c1ccccc1O` (centres undefined), the viability in assay [1] was 72% (inactive); in assay [2], 68.7% (inactive); in assay [3] it was 93.2% (inactive); in assay [4] (setting [7]), 95.2%; in assay [4] (setting [8]) it was 93.2%. In addition, the differential viability (reversal) in assay [4] (H69AR cells + 2 uM doxorubicin) was -2.01% (inactive). For the same compound, the inhibition in assay [5] is -3.97% (inactive); in assay [6], -0.81% (inactive).
